Published values of several laboratories.
Protocols differ between the studies behind these lines.
Target: Serine/threonine-protein kinase BRSK1 (BRSK1, Homo sapiens, UniProt Q8TDC3)
Sequence (Q8TDC3 1-778, as in one of the studies): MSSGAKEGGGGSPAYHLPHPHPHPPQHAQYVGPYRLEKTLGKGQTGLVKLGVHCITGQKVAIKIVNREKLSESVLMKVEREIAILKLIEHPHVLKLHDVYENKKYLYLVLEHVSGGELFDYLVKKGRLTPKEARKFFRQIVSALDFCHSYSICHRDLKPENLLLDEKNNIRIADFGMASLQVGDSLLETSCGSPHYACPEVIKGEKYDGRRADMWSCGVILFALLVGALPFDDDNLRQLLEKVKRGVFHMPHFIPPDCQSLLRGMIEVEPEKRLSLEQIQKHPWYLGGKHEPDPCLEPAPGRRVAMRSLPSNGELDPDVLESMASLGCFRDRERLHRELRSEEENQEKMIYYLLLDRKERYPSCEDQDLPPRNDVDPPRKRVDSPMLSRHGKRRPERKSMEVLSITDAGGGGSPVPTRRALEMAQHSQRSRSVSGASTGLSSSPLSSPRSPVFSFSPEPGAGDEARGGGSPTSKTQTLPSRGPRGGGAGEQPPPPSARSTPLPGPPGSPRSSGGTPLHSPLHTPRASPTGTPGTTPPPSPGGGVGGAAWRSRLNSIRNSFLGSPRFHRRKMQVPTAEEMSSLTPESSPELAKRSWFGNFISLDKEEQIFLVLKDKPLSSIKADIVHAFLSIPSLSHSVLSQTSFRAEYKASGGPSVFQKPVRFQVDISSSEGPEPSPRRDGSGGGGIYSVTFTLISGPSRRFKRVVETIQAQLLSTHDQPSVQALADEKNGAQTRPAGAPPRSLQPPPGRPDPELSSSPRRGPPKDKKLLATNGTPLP

COc1ccc2oc(-c3ccc4nc(N)oc4c3)c/c(=N\c3ccccc3NC(=O)CCN)c2c1 — remaining binding (binding; 1 µM): 103%
C#Cc1cc(-c2cc(Nc3nc(N[C@@H](C)c4ccc(F)cn4)ncc3Cl)n[nH]2)ccc1C=O — inhibition (enzyme activity; inhibitor; 0.2 µM): 10.3%
COc1ccc2[nH]c3c4[nH]c5ccc(OC)cc5c4c4c(c3c2c1)C(=O)NC4=O — remaining binding (binding; 1 µM): 10%
CCCCC(=O)Nc1ccc(-c2ccc3ncn(CCC)c(=O)c3c2)cn1 — remaining binding (binding; competition with immobilised ligand; 0.5 µM): 100%
CO[C@@H]1[C@H](N(C)C(=O)c2ccccc2)C[C@H]2O[C@]1(C)n1c3ccccc3c3c4c(c5c6ccccc6n2c5c31)C(=O)NC4 — inhibition (enzyme activity; inhibitor; 1 µM): 48%
Cc1ccc(NC(=O)c2ccnc(C(F)(F)F)c2)cc1-c1cc(OCCO)nc(N2CCOCC2)c1 — remaining binding (binding; 1 µM): 93%
C=CC(=O)N1CCC([C@@H]2CCNc3c(C(N)=O)c(-c4ccc(Oc5ccccc5)cc4)nn32)CC1 — inhibition (enzyme activity; inhibitor; 1 µM): 0%
C1=C/COCc2cc(ccc2OCCN2CCCC2)Nc2nccc(n2)-c2cccc(c2)COC/1 — remaining binding (binding; 0.1 µM): 99%
